ChEMBL document CHEMBL3108666, “Cytotoxic and protein kinase inhibiting nakijiquinones and nakijiquinols from the sponge Dactylospongia metachromia” (J Nat Prod, 2014)
pIC50: −log10 of the molar value. The source made the active and inactive calls. The rule behind the calls is not given here.

Experiments:
[1] = test system: L5178Y; assay: Cytotoxicity against mouse L5178Y cells assessed as growth inhibition by MTT assay; type: functional, cell-based
Outline: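 L5178Y mouse lymphoma cells; MTT microculture tetrazolium read-out, compared with untreated controls; media with 0.1% EGMME-DMSO as negative control; three independent experiments, each in triplicate.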

[2] = target: T1, ALK tyrosine kinase receptor (Homo sapiens, UniProt Q9UM73); assay: Inhibition of recombinant ALK (unknown origin) assessed as incorporation of [gamma-33P]-ATP into substrate at 10 uM by radiometric assay
Outline: (§1)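 Radiometric 33PanQinase format: recombinant kinase incubated with [γ-33P]ATP plus unlabeled ATP and kinase substrate; substrate-incorporated label measured by FlashPlate counting; compounds screened at 10 μM each across a 16-kinase panel.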

[3] = target: T2, Proto-oncogene tyrosine-protein kinase Src (Homo sapiens, UniProt P12931); assay: Inhibition of recombinant SRC (unknown origin) using casein as substrate assessed as incorporation of [gamma-33P]-ATP into substrate at 10 uM by radiometric assay; outline: as §1
[4] = target: T3, Vascular endothelial growth factor receptor 2 (Homo sapiens, UniProt P35968); assay: Inhibition of recombinant VEGFR2 (unknown origin) using poly(Glu,Tyr)4:1 as substrate assessed as incorporation of [gamma-33P]-ATP into substrate at 10 uM by radiometric assay; outline: as §1
[5] = target: T4, Insulin-like growth factor 1 receptor (Homo sapiens, UniProt P08069); assay: Inhibition of recombinant IGF1R (unknown origin) using Poly (Glu,Tyr) 4:1 as substrate assessed as incorporation of [gamma-33P]-ATP into substrate at 10 uM by radiometric assay; outline: as §1
[6] = target: T5, Focal adhesion kinase 1 (Homo sapiens, UniProt Q05397); assay: Inhibition of recombinant FAK (unknown origin) assessed as incorporation of [gamma-33P]-ATP into substrate at 10 uM by radiometric assay; outline: as §1
[7] = target: T3, Vascular endothelial growth factor receptor 2; assay: Inhibition of recombinant VEGFR2 (unknown origin) using poly(Glu,Tyr)4:1 as substrate assessed as incorporation of [gamma-33P]-ATP into substrate by radiometric assay; outline: as §1
[8] = target: T6, NUAK family SNF1-like kinase 1 (Homo sapiens, UniProt O60285); assay: Inhibition of recombinant ARK5 (unknown origin) assessed as incorporation of [gamma-33P]-ATP into substrate by radiometric assay; outline: as §1
T6 sequence (O60285 whole entry): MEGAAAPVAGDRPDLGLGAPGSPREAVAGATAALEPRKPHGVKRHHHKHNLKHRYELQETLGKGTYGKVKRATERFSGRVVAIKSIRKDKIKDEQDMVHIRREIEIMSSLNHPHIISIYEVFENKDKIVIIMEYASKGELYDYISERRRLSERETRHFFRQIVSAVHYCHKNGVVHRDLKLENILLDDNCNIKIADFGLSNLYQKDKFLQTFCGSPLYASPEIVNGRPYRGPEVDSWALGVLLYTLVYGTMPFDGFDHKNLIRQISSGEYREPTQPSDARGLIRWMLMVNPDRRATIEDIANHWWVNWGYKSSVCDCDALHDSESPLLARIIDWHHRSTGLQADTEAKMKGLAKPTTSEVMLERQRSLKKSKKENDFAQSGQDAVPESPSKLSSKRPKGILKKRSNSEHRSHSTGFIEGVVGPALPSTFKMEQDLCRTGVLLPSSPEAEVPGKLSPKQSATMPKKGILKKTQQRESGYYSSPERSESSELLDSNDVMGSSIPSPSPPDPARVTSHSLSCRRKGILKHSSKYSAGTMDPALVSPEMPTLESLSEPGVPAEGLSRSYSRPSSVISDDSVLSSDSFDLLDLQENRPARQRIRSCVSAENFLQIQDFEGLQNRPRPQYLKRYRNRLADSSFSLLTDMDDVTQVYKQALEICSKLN

[9] = target: Dual specificity mitogen-activated protein kinase kinase 1 (Homo sapiens, UniProt Q02750); assay: Inhibition of wild type MEK1 (unknown origin) assessed as incorporation of [gamma-33P]-ATP into substrate by radiometric assay
[10] = target: Serine/threonine-protein kinase PLK1 (Homo sapiens, UniProt P53350); assay: Inhibition of recombinant PLK1 (unknown origin) using casein as substrate assessed as incorporation of [gamma-33P]-ATP into substrate by radiometric assay
[11] = target: T4, Insulin-like growth factor 1 receptor; assay: Inhibition of recombinant IGF1R (unknown origin) using Poly (Glu,Tyr) 4:1 as substrate assessed as incorporation of [gamma-33P]-ATP into substrate by radiometric assay
[12] = target: T5, Focal adhesion kinase 1; assay: Inhibition of recombinant FAK (unknown origin) assessed as incorporation of [gamma-33P]-ATP into substrate by radiometric assay; outline: as §1
[13] = target: T7, Serine/threonine-protein kinase Nek2 (Homo sapiens, UniProt P51955); assay: Inhibition of recombinant NEK2 (unknown origin) assessed as incorporation of [gamma-33P]-ATP into substrate by radiometric assay
T7 sequence (P51955 whole entry): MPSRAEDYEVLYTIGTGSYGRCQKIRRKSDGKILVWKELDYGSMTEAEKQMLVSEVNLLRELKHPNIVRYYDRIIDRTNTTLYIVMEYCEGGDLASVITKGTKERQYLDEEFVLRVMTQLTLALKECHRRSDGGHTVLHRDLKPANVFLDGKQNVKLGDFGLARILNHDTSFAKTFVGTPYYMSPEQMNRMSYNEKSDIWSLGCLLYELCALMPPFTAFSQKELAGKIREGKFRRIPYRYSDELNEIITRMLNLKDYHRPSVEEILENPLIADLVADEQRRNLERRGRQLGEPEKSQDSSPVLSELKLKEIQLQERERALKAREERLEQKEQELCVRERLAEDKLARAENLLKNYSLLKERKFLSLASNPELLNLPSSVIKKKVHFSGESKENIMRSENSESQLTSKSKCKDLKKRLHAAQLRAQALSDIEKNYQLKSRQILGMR

[14] = target: RAC-alpha serine/threonine-protein kinase (Homo sapiens, UniProt P31749); assay: Inhibition of recombinant AKT1 (unknown origin) using GSK3 (14 to 27) as substrate assessed as incorporation of [gamma-33P]-ATP into substrate by radiometric assay; outline: as §1
[15] = target: Serine/threonine-protein kinase N1 (Homo sapiens, UniProt Q16512); assay: Inhibition of recombinant PRK1 (unknown origin) using casein as substrate assessed as incorporation of [gamma-33P]-ATP into substrate by radiometric assay; outline: as §1
[16] = target: T2, Proto-oncogene tyrosine-protein kinase Src; assay: Inhibition of recombinant SRC (unknown origin) using casein as substrate assessed as incorporation of [gamma-33P]-ATP into substrate by radiometric assay
[17] = target: T1, ALK tyrosine kinase receptor; assay: Inhibition of recombinant ALK (unknown origin) assessed as incorporation of [gamma-33P]-ATP into substrate by radiometric assay
Target sequence in this assay (Q9UM73 whole entry): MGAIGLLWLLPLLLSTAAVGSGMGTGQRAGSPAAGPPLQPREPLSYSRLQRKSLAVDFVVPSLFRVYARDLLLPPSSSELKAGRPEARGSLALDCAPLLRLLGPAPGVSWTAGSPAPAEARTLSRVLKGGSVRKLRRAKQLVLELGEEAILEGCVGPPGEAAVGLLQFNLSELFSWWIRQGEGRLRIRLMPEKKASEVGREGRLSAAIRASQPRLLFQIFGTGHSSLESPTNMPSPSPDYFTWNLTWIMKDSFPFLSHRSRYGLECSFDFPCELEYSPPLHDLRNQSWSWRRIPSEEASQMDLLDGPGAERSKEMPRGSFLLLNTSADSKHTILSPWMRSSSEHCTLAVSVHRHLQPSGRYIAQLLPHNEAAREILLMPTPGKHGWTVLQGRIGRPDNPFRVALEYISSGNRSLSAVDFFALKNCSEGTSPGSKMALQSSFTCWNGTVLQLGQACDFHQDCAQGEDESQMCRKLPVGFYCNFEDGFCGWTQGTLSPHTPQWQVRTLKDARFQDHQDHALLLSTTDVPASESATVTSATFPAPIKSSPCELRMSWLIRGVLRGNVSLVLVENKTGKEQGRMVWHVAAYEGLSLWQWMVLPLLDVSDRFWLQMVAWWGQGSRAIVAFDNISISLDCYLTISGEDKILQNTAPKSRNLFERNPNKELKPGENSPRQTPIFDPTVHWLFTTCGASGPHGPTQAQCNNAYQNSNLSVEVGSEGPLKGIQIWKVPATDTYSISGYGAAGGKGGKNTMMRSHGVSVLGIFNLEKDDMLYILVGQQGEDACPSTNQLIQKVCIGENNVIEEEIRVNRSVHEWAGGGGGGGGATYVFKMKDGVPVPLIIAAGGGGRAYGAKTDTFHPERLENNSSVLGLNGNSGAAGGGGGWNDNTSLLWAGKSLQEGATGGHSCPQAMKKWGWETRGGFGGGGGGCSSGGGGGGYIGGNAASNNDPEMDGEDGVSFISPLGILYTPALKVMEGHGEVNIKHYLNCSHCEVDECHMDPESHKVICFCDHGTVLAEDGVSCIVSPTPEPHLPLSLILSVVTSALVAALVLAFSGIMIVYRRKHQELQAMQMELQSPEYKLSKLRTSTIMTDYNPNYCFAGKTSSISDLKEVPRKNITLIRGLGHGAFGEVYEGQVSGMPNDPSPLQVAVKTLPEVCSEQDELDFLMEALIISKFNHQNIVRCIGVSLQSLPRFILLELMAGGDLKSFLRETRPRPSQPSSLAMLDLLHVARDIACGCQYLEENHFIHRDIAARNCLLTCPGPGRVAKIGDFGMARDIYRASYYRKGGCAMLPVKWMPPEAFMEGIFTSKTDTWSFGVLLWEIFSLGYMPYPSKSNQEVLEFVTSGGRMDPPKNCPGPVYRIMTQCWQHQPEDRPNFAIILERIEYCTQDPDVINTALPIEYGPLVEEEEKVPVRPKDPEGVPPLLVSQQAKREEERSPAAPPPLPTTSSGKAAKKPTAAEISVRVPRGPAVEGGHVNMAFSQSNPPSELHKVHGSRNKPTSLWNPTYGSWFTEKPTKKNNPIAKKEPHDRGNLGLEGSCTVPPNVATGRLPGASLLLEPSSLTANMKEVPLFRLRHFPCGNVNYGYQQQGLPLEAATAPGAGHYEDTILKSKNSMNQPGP

[18] = target: Hepatocyte growth factor receptor (Homo sapiens, UniProt P08581); assay: Inhibition of wild type MET (unknown origin) assessed as incorporation of [gamma-33P]-ATP into substrate by radiometric assay
[19] = target: T8, Tyrosine-protein kinase receptor UFO (Homo sapiens, UniProt P30530); assay: Inhibition of recombinant AXL (unknown origin) assessed as incorporation of [gamma-33P]-ATP into substrate by radiometric assay
T8 sequence (P30530 whole entry): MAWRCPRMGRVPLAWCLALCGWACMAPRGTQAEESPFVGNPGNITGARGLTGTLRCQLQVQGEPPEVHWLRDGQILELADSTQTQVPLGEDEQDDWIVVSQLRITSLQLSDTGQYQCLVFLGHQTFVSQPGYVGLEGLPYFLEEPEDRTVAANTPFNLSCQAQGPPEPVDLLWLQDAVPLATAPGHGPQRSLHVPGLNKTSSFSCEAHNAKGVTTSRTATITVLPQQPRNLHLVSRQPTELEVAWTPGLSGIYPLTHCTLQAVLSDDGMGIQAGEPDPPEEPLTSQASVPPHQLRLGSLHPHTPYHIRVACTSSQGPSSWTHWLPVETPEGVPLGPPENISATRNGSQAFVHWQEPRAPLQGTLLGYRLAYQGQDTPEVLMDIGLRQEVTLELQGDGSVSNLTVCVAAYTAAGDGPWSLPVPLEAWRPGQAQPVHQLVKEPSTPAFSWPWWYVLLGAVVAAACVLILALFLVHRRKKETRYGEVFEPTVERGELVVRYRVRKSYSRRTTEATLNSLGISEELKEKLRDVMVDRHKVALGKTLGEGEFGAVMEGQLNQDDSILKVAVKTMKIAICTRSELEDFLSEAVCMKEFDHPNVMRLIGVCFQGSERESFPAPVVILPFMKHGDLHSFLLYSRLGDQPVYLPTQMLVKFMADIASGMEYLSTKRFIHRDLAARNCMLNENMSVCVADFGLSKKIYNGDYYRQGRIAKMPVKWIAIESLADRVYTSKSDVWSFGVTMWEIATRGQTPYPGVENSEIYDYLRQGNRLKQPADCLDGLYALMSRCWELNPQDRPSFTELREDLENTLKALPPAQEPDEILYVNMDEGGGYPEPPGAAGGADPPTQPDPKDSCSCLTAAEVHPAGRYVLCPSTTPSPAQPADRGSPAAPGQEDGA

[20] = target: Serine/threonine-protein kinase Nek6 (Homo sapiens, UniProt Q9HC98); assay: Inhibition of recombinant NEK6 (unknown origin) assessed as incorporation of [gamma-33P]-ATP into substrate by radiometric assay; outline: as §1
[21] = target: Aurora kinase B (Homo sapiens, UniProt Q96GD4); assay: Inhibition of recombinant aurora kinase B (unknown origin) using tetra(LRRWSLG) as substrate assessed as incorporation of [gamma-33P]-ATP into substrate by radiometric assay
[22] = target: Serine/threonine-protein kinase pim-1 (Homo sapiens, UniProt P11309); assay: Inhibition of recombinant PIM1 (unknown origin) assessed as incorporation of [gamma-33P]-ATP into substrate by radiometric assay; outline: as §1

Chain of Aurora kinase B (Q96GD4 whole entry): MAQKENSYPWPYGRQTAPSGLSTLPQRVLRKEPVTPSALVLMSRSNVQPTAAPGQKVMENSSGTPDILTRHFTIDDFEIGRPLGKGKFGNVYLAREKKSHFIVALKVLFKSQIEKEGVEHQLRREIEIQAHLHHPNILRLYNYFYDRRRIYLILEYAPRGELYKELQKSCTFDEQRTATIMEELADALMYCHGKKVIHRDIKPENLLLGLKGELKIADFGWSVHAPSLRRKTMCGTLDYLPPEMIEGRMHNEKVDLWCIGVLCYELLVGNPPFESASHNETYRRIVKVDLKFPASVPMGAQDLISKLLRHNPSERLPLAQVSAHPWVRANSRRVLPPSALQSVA
T3 sequence (P35968 whole entry): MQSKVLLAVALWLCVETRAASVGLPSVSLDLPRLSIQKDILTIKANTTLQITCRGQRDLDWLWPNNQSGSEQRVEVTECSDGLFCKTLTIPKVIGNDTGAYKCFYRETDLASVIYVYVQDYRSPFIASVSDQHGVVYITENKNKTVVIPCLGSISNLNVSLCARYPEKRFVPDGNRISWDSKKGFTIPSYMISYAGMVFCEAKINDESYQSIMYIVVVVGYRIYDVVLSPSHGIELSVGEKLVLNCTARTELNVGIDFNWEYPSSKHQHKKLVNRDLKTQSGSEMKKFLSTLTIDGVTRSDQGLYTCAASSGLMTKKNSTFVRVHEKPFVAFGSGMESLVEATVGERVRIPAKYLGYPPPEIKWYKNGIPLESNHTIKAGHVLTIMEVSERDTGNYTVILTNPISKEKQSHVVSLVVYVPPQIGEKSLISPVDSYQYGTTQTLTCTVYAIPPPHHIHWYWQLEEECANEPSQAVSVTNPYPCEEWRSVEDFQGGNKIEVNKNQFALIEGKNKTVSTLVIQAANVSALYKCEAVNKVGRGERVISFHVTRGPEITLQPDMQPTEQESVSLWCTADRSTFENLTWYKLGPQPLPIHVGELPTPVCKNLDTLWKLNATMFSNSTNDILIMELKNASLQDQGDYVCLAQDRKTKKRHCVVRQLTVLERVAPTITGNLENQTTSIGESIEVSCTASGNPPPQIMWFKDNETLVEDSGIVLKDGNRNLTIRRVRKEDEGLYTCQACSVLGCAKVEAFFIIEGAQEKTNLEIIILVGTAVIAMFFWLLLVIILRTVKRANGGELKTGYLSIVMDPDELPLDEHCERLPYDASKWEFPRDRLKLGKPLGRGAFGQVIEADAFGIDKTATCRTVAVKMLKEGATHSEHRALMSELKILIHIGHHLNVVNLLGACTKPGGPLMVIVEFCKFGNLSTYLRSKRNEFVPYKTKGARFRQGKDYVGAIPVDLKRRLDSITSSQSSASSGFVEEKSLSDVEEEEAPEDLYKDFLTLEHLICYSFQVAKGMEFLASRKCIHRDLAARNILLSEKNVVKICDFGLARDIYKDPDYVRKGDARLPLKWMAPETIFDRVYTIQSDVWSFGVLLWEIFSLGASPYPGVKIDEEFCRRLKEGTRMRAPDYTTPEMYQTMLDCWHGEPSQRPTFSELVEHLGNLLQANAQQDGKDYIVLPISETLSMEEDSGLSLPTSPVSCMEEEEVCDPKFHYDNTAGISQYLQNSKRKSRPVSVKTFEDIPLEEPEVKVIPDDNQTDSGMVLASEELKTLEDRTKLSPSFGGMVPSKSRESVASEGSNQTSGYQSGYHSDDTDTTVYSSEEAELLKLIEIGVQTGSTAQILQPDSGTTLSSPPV
Chain of Hepatocyte growth factor receptor (P08581 whole entry): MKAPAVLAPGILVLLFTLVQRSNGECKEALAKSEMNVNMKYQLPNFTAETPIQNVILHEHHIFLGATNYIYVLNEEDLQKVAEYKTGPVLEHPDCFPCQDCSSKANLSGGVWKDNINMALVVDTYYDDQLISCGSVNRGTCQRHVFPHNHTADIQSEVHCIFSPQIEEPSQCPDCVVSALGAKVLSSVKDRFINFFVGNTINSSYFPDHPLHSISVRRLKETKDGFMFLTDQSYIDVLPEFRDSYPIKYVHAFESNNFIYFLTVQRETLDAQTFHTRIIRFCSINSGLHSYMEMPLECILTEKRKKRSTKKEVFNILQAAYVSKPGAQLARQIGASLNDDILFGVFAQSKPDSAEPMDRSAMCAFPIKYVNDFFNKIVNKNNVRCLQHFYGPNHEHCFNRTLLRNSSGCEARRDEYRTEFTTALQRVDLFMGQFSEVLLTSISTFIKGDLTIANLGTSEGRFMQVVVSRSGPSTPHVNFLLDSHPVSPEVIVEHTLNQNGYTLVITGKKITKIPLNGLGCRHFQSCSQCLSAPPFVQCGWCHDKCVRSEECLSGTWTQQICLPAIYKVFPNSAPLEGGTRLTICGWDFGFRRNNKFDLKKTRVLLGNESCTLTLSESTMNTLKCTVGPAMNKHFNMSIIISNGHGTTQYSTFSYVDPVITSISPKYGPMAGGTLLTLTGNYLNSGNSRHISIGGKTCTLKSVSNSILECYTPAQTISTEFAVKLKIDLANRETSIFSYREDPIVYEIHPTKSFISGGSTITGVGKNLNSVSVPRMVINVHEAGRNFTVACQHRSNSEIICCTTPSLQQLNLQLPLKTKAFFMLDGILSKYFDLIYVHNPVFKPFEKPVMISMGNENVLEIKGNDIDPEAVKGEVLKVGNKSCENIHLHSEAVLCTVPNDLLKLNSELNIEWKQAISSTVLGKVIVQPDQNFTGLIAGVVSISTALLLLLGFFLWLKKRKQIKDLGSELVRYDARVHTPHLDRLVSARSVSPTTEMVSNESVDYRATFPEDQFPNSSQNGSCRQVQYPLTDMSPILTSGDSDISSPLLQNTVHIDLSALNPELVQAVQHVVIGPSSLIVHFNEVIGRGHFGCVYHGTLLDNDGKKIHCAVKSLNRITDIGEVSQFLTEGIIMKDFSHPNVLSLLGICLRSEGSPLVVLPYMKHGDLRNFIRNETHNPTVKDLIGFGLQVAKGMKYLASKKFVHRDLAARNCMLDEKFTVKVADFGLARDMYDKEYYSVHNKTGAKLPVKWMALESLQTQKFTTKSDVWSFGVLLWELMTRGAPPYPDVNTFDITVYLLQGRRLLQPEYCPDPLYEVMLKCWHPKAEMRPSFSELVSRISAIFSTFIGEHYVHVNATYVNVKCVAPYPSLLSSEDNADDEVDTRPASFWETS
Chain of Serine/threonine-protein kinase Nek6 (Q9HC98 whole entry): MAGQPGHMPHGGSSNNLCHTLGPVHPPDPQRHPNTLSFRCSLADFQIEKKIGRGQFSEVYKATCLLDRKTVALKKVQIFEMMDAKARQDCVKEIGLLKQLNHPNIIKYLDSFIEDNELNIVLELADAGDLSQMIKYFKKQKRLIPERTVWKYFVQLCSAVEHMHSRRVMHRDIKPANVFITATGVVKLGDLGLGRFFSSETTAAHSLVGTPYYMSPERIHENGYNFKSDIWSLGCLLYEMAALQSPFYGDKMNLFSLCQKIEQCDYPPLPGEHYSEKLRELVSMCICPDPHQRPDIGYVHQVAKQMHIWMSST

inhibition [2]	inhibition [3]	inhibition [4]	inhibition [5]	inhibition [6]	pIC50 [7]	pIC50 [8]	pIC50 [9]	pIC50 [10]	pIC50 [11]	pIC50 [12]	pIC50 [13]	pIC50 [14]	pIC50 [15]	pIC50 [16]	pIC50 [17]	pIC50 [18]	pIC50 [19]	pIC50 [20]	Structure (SMILES)	pIC50 [1]	further results
Active	Active	Active	Active	Active	–	–	–	–	–	–	–	–	–	–	–	–	–	–	CC1=CCC[C@H]2[C@](C)(CC3=C(O)C(=O)C=C(NCCc4ccccc4)C3=O)[C@@H](C)CC[C@@]12C	5.96	–
–	–	–	–	–	5.65	< 4.00	< 4.00	4.00	5.71	5.52	4.52	4.14	< 4.00	5.66	6.01	4.39	< 4.00	4.04	CC1=CCC[C@H]2[C@](C)(CC3=C(O)C(=O)C=C(NCCC(C)C)C3=O)[C@@H](C)CC[C@@]12C	5.89	pIC50 [21]: 4.21; pIC50 [22]: 4.20
–	–	–	–	–	5.44	< 4.00	< 4.00	< 4.00	5.48	5.11	< 4.00	< 4.00	< 4.00	4.71	5.47	< 4.00	4.83	< 4.00	COc1cc2nc(C)oc2c(C[C@]2(C)[C@@H](C)CC[C@@]3(C)C(C)=CCC[C@@H]23)c1O	< 5.00	pIC50 [21]: < 4.00; pIC50 [22]: < 4.00
Active	–	–	Active	Active	–	–	–	–	–	–	–	–	–	–	–	–	–	–	CC1=CCC[C@H]2[C@](C)(Cc3c4oc(C)nc4cc4nc(C)oc34)[C@@H](C)CC[C@@]12C	< 5.00	–
Active	Active	Active	Active	Active	–	–	–	–	–	–	–	–	–	–	–	–	–	–	CC1=CCC[C@H]2[C@](C)(CC3=C(O)C(=O)C=C(NCCc4ccc(O)cc4)C3=O)[C@@H](C)CC[C@@]12C	5.77	–
–	–	–	–	–	5.32	4.53	< 4.00	4.66	4.93	5.34	4.83	4.32	< 4.00	5.06	5.66	5.51	4.88	5.11	COC(=O)c1cc(O)c(O)c(C[C@]2(C)[C@@H](C)CC[C@@]3(C)C(C)=CCC[C@@H]23)c1	< 5.00	pIC50 [21]: 5.41; pIC50 [22]: 4.69
Active	Active	Active	Active	Active	–	–	–	–	–	–	–	–	–	–	–	–	–	–	CSCCCNC1=CC(=O)C(O)=C(C[C@]2(C)[C@@H](C)CC[C@@]3(C)C(C)=CCC[C@@H]23)C1=O	5.74	–
Active	Active	Active	Active	Active	–	–	–	–	–	–	–	–	–	–	–	–	–	–	CC1=CCC[C@H]2[C@](C)(CC3=C(O)C(=O)C=C(NCCc4c[nH]c5ccccc45)C3=O)[C@@H](C)CC[C@@]12C	5.43	–
